Active and inactive are the calls of the source. How the calls were made is not given here.
Legend:
TLR2/TLR6 (Mus musculus) [1] = biological target: T1, TLR2/TLR6 (Mus musculus) (UniProt Q9QUN7+Q9EPW9); experiment: Inhibition of TLR2/6 in BALB/c mouse BMDM assessed as downregulation of BLP-stimulated IL-6 level at 5 ug/ml preincubated for 18 hrs followed by BLP challenge measured after 24 hrs by ELISA relative to control; assay type: protein-complex assay
Procedure, shortened: (§1)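 BALB/c male bone marrow macrophages were differentiated 7 days with L929 supernatant (≥99% CD11b+/F4/80+). Cells were plated at 2 × 10^5/well in triplicate, rested overnight, and given compounds at 5 μg/mL for 18 h. They were then stimulated with 100 ng/mL S. minnesota LPS, 10 ng/mL Pam3CSK4 (BLP) or 0.01 μM CpG for 24 h. Supernatant IL-12p40 and IL-6 were measured by ELISA (sensitivity 16 pg/mL).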

[2] = biological target: T2, Toll-like receptor 9 (Mus musculus) (UniProt Q9EQU3); experiment: Inhibition of TLR9 in BALB/c mouse BMDM assessed as downregulation of CpG-stimulated IL-6 level at 5 ug/ml preincubated for 18 hrs followed by CpG challenge measured after 24 hrs by ELISA relative to control; procedure, shortened: as §1
T2 sequence (whole entry): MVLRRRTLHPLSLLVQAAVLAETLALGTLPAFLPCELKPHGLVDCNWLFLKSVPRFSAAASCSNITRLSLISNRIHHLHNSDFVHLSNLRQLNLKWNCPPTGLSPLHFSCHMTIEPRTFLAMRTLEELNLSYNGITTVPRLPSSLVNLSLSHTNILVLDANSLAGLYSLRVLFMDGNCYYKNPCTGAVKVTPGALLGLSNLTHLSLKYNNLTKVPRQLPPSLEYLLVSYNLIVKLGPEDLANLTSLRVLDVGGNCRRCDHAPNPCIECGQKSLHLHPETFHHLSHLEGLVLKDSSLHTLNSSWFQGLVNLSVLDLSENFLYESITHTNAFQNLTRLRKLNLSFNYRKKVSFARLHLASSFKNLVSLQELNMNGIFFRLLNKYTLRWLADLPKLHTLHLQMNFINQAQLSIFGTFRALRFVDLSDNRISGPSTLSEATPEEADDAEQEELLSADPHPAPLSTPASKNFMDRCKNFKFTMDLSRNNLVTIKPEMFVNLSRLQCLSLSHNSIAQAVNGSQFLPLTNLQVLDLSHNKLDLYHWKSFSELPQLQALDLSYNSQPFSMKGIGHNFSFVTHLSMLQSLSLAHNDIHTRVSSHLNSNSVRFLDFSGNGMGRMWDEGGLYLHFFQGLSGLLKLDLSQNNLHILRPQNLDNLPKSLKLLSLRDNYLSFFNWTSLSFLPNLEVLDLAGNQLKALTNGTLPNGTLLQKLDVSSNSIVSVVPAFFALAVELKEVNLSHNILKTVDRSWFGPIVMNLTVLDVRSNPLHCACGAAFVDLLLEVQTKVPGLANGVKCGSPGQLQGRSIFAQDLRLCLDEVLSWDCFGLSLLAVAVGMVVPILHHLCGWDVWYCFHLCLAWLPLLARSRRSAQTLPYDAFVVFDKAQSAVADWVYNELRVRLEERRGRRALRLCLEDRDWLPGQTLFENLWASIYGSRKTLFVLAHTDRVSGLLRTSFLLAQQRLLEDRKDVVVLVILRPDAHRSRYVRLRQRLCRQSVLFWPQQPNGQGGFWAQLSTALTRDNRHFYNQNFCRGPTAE

[3] = biological target: T3, Toll-like receptor 4 (Mus musculus) (UniProt Q9QUK6); experiment: Inhibition of TLR4 in BALB/c mouse BMDM assessed as downregulation of LPS-stimulated IL-6 level at 5 ug/ml preincubated for 18 hrs followed by LPS challenge measured after 24 hrs by ELISA relative to control; procedure, shortened: as §1
T3 sequence (whole entry): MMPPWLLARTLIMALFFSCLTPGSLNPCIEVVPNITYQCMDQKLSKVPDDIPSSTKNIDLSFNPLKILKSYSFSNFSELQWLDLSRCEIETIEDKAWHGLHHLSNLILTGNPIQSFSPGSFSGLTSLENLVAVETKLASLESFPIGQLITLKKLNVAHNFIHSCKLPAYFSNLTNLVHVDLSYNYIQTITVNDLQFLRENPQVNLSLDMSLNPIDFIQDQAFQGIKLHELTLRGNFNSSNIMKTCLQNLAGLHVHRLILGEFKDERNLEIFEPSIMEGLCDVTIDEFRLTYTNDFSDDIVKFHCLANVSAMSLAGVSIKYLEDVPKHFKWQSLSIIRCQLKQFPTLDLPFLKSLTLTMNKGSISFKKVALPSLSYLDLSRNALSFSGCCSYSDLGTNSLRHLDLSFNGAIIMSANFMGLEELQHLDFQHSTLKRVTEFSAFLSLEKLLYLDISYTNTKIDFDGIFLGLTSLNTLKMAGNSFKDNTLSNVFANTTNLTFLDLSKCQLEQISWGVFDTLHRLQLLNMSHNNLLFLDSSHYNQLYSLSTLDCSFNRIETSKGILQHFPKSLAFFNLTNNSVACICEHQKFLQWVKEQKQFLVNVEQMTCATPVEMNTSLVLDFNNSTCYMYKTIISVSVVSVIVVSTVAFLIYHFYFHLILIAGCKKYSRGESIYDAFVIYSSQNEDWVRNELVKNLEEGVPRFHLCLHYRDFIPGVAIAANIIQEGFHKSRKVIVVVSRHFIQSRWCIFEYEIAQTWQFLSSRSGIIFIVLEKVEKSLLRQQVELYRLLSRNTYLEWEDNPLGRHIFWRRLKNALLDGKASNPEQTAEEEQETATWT

TLR2/TLR6 (Mus musculus) [4] = biological target: T1, TLR2/TLR6 (Mus musculus); experiment: Inhibition of TLR2/6 in BALB/c mouse BMDM assessed as downregulation of BLP-stimulated IL-12p40 level at 5 ug/ml preincubated for 18 hrs followed by BLP challenge measured after 24 hrs by ELISA relative to control; assay type: protein-complex assay; procedure, shortened: as §1
[5] = biological target: T3, Toll-like receptor 4 (Mus musculus); experiment: Inhibition of TLR4 in BALB/c mouse BMDM assessed as downregulation of LPS-stimulated IL-12p40 level at 5 ug/ml preincubated for 18 hrs followed by LPS challenge measured after 24 hrs by ELISA relative to control; procedure, shortened: as §1
[6] = biological target: T2, Toll-like receptor 9 (Mus musculus); experiment: Inhibition of TLR9 in BALB/c mouse BMDM assessed as downregulation of CpG-stimulated IL-12p40 level at 5 ug/ml preincubated for 18 hrs followed by CpG challenge measured after 24 hrs by ELISA relative to control; procedure, shortened: as §1

| SMILES | inhibition (TLR2/TLR6 (Mus musculus) [1]) | inhibition [2] | inhibition [3] | inhibition (TLR2/TLR6 (Mus musculus) [4]) | inhibition [5] | inhibition [6] |
| --- | --- | --- | --- | --- | --- | --- |
| C[N+]1(CCCS(=O)(=O)Cc2ccc(Br)cc2)CCOCC1 | inactive | inactive | inactive | inactive | inactive | inactive |
| O=S(=O)(CCCN1CCCC1)Cc1ccc(Br)cc1 | inactive | inactive | inactive | inactive | inactive | inactive |
| Cc1ccc(CS(=O)(=O)NCCCN(C)C)cc1 | inactive | inactive | inactive | inactive | inactive | inactive |
| Cc1ccc(CS(=O)(=O)NCCN2CCCC2)cc1 | inactive | inactive | inactive | inactive | inactive | inactive |
| O=S(=O)(CCN1CCCC1)Nc1ccc(F)cc1 | inactive | inactive | inactive | inactive | Active | inactive |
| CN(C)CCCNS(=O)(=O)Cc1ccc(F)cc1 | inactive | inactive | inactive | inactive | inactive | inactive |
| CN(C)CCS(=O)(=O)Cc1cccc(F)c1 | inactive | inactive | inactive | inactive | inactive | inactive |
| CC[C@@H](C)NCCS(=O)(=O)c1ccccc1 | inactive | inactive | inactive | inactive | inactive | inactive |
| Cc1ccc(CS(=O)(=O)CCCN2CCCC2)cc1 | inactive | inactive | inactive | inactive | inactive | inactive |
| CN(C)CCNS(=O)(=O)Cc1ccc(F)cc1 | inactive | inactive | inactive | inactive | inactive | inactive |
| CN(C)CCS(=O)(=O)Nc1ccc(F)cc1 | inactive | inactive | inactive | inactive | Active | inactive |
| Cc1ccc(CS(=O)(=O)CC[N+]2(C)CCCC2)cc1 | inactive | inactive | inactive | Active | Active | inactive |
| O=S(=O)(Cc1ccc(Br)cc1)NCCN1CCCC1 | inactive | inactive | inactive | inactive | inactive | inactive |
| O=S(=O)(Cc1ccc2ccccc2c1)NCCN1CCCC1 | Active | inactive | inactive | inactive | inactive | inactive |
| CN(C)CCN(C)CCS(=O)(=O)c1ccccc1 | inactive | inactive | inactive | inactive | inactive | inactive |
| O=S(=O)(CCN1CCOCC1)c1ccccc1 | inactive | inactive | inactive | Active | inactive | inactive |
| Cc1ccc(CS(=O)(=O)CCN2CCCC2)cc1 | Active | inactive | Active | Active | Active | inactive |
| CN(C)CCS(=O)(=O)NCc1ccccc1 | inactive | inactive | inactive | inactive | inactive | inactive |
| Cc1ccc(CNS(=O)(=O)CCN2CCCC2)cc1 | inactive | inactive | inactive | inactive | inactive | inactive |
| O=S(=O)(Cc1ccc2ccccc2c1)NCCN1CCOCC1 | inactive | Active | Active | Active | inactive | Active |
| Cc1ccc(CS(=O)(=O)NCCN(C)C)cc1 | inactive | inactive | inactive | inactive | inactive | inactive |
| O=S(=O)(CCN1CCOCC1)Nc1ccc(F)cc1 | inactive | inactive | inactive | inactive | Active | inactive |
| CC[C@H](C)NCCS(=O)(=O)c1ccccc1 | inactive | inactive | inactive | inactive | inactive | inactive |
| O=S(=O)(CCCN1CCOCC1)Cc1ccc(Br)cc1 | Active | inactive | inactive | inactive | inactive | inactive |

From ChEMBL document CHEMBL3108700, “Designing anti-inflammatory drugs from parasitic worms: a synthetic small molecule analogue of the Acanthocheilonema viteae product ES-62 prevents development of collagen-induced arthritis” (J Med Chem, 2013)
